Assay results published in ChEMBL document CHEMBL3400020, “2'-Hydroxy flavanone derivatives as an inhibitors of pro-inflammatory mediators: Experimental and molecular docking studies” (Bioorg Med Chem Lett, 2015).
pIC50: −log10 of the molar value.

Key:
[1] = test system: RAW264.7; assay: Inhibition of LPS-induced nitric oxide production in mouse RAW264.7 cells pre-incubated for 1 hr followed by LPS stimulation for 24 hrs by Griess reagent based assay; type: functional, cell-based
Outline: (§1)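 RAW 264.7 and J774A.1 cells handled in parallel. Viability was read at 50 µM alongside the LPS-stimulated NO (Griess) assay. Values are from three independent experiments, each run in triplicate.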

[2] = test system: J774.A1; assay: Inhibition of LPS-induced nitric oxide production in mouse J774A.1 cells pre-incubated for 1 hr followed by LPS stimulation for 24 hrs by Griess reagent based assay; type: functional, cell-based; outline: as §1
[3] = Cytotoxicity against mouse RAW264.7 cells assessed as cell viability at 50 uM after 24 hrs by MTT assay; type: cell-based; conditions: read-out: Activity; outline: as §1
[4] = Cytotoxicity against mouse J774A.1 cells assessed as cell viability at 50 uM after 24 hrs by MTT assay; type: cell-based, J774.A1; conditions: read-out: Activity; outline: as §1
[5] = test system: RAW264.7; assay: Inhibition of TNFalpha production in mouse RAW264.7 cells at 30 uM incubated for 6 hrs by sandwich immunoassay; type: functional; conditions: RAW264.7, 6 h
Outline: (§2)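 In RAW 264.7 and J774A.1 macrophages, TNF-α and IL-1β were quantified. Single-point data are % inhibition at 30 µM; otherwise IC50 in µM. Values are from three separate experiments, each in triplicate.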

[6] = test system: J774.A1; assay: Inhibition of TNFalpha production in mouse J774A.1 cells at 30 uM incubated for 6 hrs by sandwich immunoassay; type: functional; conditions: J774.A1, 6 h; outline: as §2
[7] = test system: RAW264.7; assay: Inhibition of IL-1beta production in mouse RAW264.7 cells at 30 uM incubated for 12 hrs by sandwich immunoassay; type: functional; conditions: RAW264.7, 12 h; outline: as §2
[8] = test system: J774.A1; assay: Inhibition of IL-1beta production in mouse J774A.1 cells at 30 uM incubated for 12 hrs by sandwich immunoassay; type: functional; conditions: J774.A1, 12 h; outline: as §2
[9] = test system: RAW264.7; assay: Inhibition of TNFalpha production in mouse RAW264.7 cells incubated for 6 hrs by sandwich immunoassay; type: functional, cell-based; conditions: RAW264.7, 6 h; outline: as §2
[10] = test system: J774.A1; assay: Inhibition of TNFalpha production in mouse J774A.1 cells incubated for 6 hrs by sandwich immunoassay; type: functional, cell-based; conditions: J774.A1, 6 h; outline: as §2
[11] = test system: RAW264.7; assay: Inhibition of IL-1beta production in mouse RAW264.7 cells incubated for 12 hrs by sandwich immunoassay; type: functional, cell-based; conditions: RAW264.7, 12 h; outline: as §2
[12] = test system: J774.A1; assay: Inhibition of IL-1beta production in mouse J774A.1 cells incubated for 12 hrs by sandwich immunoassay; type: functional, cell-based; conditions: J774.A1, 12 h; outline: as §2
[13] = test system: Rattus norvegicus; assay: Antiinflammatory activity in Sprague-Dawley rat assessed as inhibition of LPS-induced IL-1beta production at 150 umol/kg, po pre-administered at interval of 12 hrs followed by LPS-stimulation 6 hrs after final dose and measured 2 hrs post LPS challenge by ELISA method; type: functional
[14] = test system: Rattus norvegicus; assay: Antiinflammatory activity in Sprague-Dawley rat assessed as inhibition of LPS-induced TNFalpha production at 150 umol/kg, po pre-administered at interval of 12 hrs followed by LPS-stimulation 2 hrs after final dose and measured 2 hrs post LPS challenge by ELISA method; type: functional
[15] = test system: Rattus norvegicus; assay: Antiinflammatory activity in Sprague-Dawley rat assessed as inhibition of carrageenan-induced paw edema at 150 umol/kg, po administered 1 hr before carrageenan injection and measured 3 hrs post carrageenan challenge
[16] = test system: Rattus norvegicus; assay: Antiinflammatory activity in Sprague-Dawley rat assessed as inhibition of carrageenan-induced paw edema at 150 umol/kg, po administered 1 hr before carrageenan injection and measured 5 hrs post carrageenan challenge

Compound | pIC50 [1] | pIC50 [2] | viability at 24 h, 50 µM [3] [%] | viability at 24 h, 50 µM [4] [%] | inhibition at 30 µM [5] [%] | inhibition at 30 µM [6] [%] | inhibition at 30 µM [7] [%] | inhibition at 30 µM [8] [%] | pIC50 [9] | pIC50 [10] | pIC50 [11] | pIC50 [12] | inhibition in vivo at 150 µmol/kg [13] [%] | inhibition in vivo at 150 µmol/kg [14] [%] | inhibition in vivo at 150 µmol/kg [15] [%] | inhibition in vivo at 150 µmol/kg [16] [%]
COc1ccccc1C1CC(=O)c2ccccc2O1 (centres undefined) | 4.33 | 4.35 | 84.3 | 89.3 | 37.3 | 34.5 | 37.3 | 38.3 | – | – | – | – | – | – | – | –
CCOc1ccccc1C1CC(=O)c2ccccc2O1 (centres undefined) | 4.41 | 4.41 | 82.6 | 92.7 | 38.5 | 38.8 | 29.6 | 27.7 | – | – | – | – | – | – | – | –
CCCOc1ccccc1C1CC(=O)c2ccccc2O1 (centres undefined) | 4.34 | 4.35 | 91.7 | 93.6 | 46 | 44.6 | 45.7 | 43.6 | – | – | – | – | – | – | – | –
CCCCOc1ccccc1C1CC(=O)c2ccccc2O1 (centres undefined) | 4.31 | 4.32 | 78.3 | 95.5 | 48.7 | 47.7 | 19.3 | 42.5 | – | – | – | – | – | – | – | –
CC(C)COc1ccccc1C1CC(=O)c2ccccc2O1 (centres undefined) | 4.44 | 4.48 | 83.3 | 84.5 | 36.7 | 33.2 | 30.4 | 33.5 | – | – | – | – | – | – | – | –
CCCCCOc1ccccc1C1CC(=O)c2ccccc2O1 (centres undefined) | 4.41 | 4.41 | 90.3 | 92.1 | 39.2 | 39.3 | 41.3 | 40.1 | – | – | – | – | – | – | – | –
CC(C)CCOc1ccccc1C1CC(=O)c2ccccc2O1 (centres undefined) | 4.41 | 4.37 | 81.6 | 88.6 | 39.2 | 42.6 | 47.6 | 43.6 | – | – | – | – | – | – | – | –
CC(C)=CCOc1ccccc1C1CC(=O)c2ccccc2O1 (centres undefined) | 4.49 | 4.46 | 94.8 | 92.3 | 41.7 | 31.7 | 41.8 | 40.3 | – | – | – | – | – | – | – | –
C=CCOc1ccccc1C1CC(=O)c2ccccc2O1 (centres undefined) | 4.42 | 4.41 | 89.3 | 84 | 47.8 | 38.6 | 49.3 | 47 | – | – | – | – | – | – | – | –
O=C1CC(c2ccccc2OCc2ccccc2)Oc2ccccc21 (centres undefined) | 4.72 | 4.63 | 91.2 | 96.5 | 86.1 | 83.1 | 93.2 | 91.5 | 4.70 | 4.65 | 4.60 | 4.61 | 28.4 | 32.1 | 9.8 | 35.7
CC(C)c1ccc(COc2ccccc2C2CC(=O)c3ccccc3O2)cc1 (centres undefined) | 4.57 | 4.54 | 92.5 | 99.7 | 80.6 | 78.6 | 91.5 | 91.7 | 4.63 | 4.63 | 4.60 | 4.64 | 24.6 | 30.3 | 18 | 32.3
O=C1CC(c2ccccc2OCc2ccc(F)cc2)Oc2ccccc21 (centres undefined) | 4.55 | 4.59 | 95.2 | 91.1 | 92.7 | 94.1 | 45.2 | 42.1 | 4.75 | 4.74 | – | – | 43.6 | 55.4 | 18.2 | 50.5
O=C1CC(c2ccccc2OCc2cccc(F)c2)Oc2ccccc21 (centres undefined) | 4.81 | 4.88 | 90.3 | 92.7 | 91.6 | 96.2 | 93.3 | 92.7 | 4.70 | 4.70 | 4.56 | 4.52 | 39.2 | 49.6 | 5.2 | 39.5
COCOc1ccccc1C1CC(=O)c2ccccc2O1 (centres undefined) | 4.49 | 4.45 | 92.2 | 99.4 | 48.6 | 45.2 | 35.2 | 33.3 | – | – | – | – | – | – | – | –
C[C@@H]1C[C@H]2[C@@H]3CCC4=CC(=O)C=C[C@]4(C)[C@@]3(F)[C@@H](O)C[C@]2(C)[C@@]1(O)C(=O)CO [DEXAMETHASONE] | – | – | – | – | – | – | – | – | 7.40 | 6.40 | – | 4.66 | 62.5 | 73.4 | – | –
CC(C)Cc1ccc(C(C)C(=O)O)cc1 (centres undefined) [IBUPROFEN] | – | – | – | – | – | – | – | – | – | – | – | – | – | – | 30.5 | 41.4
